Converted amounts (≈) assume the structure as drawn.
Key:
Format in all cases: functional, cell-based
A549 = test: Cytotoxicity against human A549 cells after 3 days by sulforhodamine B assay; conditions: A549, 72 h
Outline: (§1)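 Freshly trypsinized cells seeded at 5000 per well; compounds added from DMSO-diluted stock. Cells grown in RPMI-1640 with 25 mM HEPES, 0.25% sodium bicarbonate, 10% FBS and 100 μg/mL kanamycin. After three days, attached cells fixed with cold 10% TCA and stained with 0.4% SRB. Bound dye solubilized and absorbance read at 562 nm. EC50 (50% growth reduction) averaged from at least three independent determinations.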

DU-145 = test: Cytotoxicity against human DU145 cells after 3 days by sulforhodamine B assay; conditions: DU-145, 72 h; outline: as §1
[1] = Cytotoxicity against human KBVIN cells after 3 days by sulforhodamine B assay; conditions: 72 h; outline: as §1
PC-3 = test: Cytotoxicity against human PC3 cells after 3 days by sulforhodamine B assay; conditions: PC-3, 72 h; outline: as §1
KB = test: Cytotoxicity against human KB cells after 3 days by sulforhodamine B assay; conditions: 72 h; outline: as §1
MCF7 = test: Cytotoxicity against human MCF7 cells after 3 days by sulforhodamine B assay; conditions: MCF7, 72 h; outline: as §1
HCT-8 = test: Cytotoxicity against human HCT8 cells after 3 days by sulforhodamine B assay; conditions: HCT-8, 72 h; outline: as §1

| SMILES | EC50 (A549) | EC50 (DU-145) | EC50 [1] | EC50 (PC-3) | EC50 (KB) | EC50 (MCF7) | EC50 (HCT-8) |
| --- | --- | --- | --- | --- | --- | --- | --- |
| COc1cc2c(c(OC)c1O)-c1c(O)ccc(O)c1CC2 [CALANHYDROQUINONE A] | 3.58 µg/mL | 5.84 µg/mL (≈ 20.3 µM) | 5.37 µg/mL (≈ 18.6 µM) | 2.52 µg/mL (≈ 8.74 µM) | 3.47 µg/mL (≈ 12 µM) | 2.31 µg/mL | 4.57 µg/mL |
| COc1cc(O)cc2c1-c1ccc(O)cc1CC2 | 5.05 µg/mL | 4.79 µg/mL (≈ 19.8 µM) | 7.92 µg/mL (≈ 32.7 µM) | 2.82 µg/mL (≈ 11.6 µM) | 3.4 µg/mL (≈ 14 µM) | 1.8 µg/mL | 3.84 µg/mL |
| COc1cc2c(c(OC)c1O)C1=C(CC2)C(=O)C=CC1=O [CALANQUINONE C] | 3.58 µg/mL | 4.34 µg/mL (≈ 15.2 µM) | 4.68 µg/mL (≈ 16.3 µM) | 2.07 µg/mL (≈ 7.23 µM) | 2.97 µg/mL (≈ 10.4 µM) | 2.12 µg/mL | 4.14 µg/mL |
| COc1c(O)cc2c(c1OC)-c1c(O)ccc(O)c1CC2 [CALANHYDROQUINONE B] | 4.07 µg/mL | 5.46 µg/mL (≈ 18.9 µM) | 5.24 µg/mL (≈ 18.2 µM) | 2.62 µg/mL (≈ 9.09 µM) | 3.75 µg/mL (≈ 13 µM) | 3.28 µg/mL | 5.16 µg/mL |
| COc1cc2c(c(OC)c1OC)-c1c(O)ccc(O)c1CC2 [CALANHYDROQUINONE C] | 2.36 µg/mL | 3.78 µg/mL (≈ 12.5 µM) | 4.73 µg/mL (≈ 15.6 µM) | 0.85 µg/mL (≈ 2.81 µM) | 2.86 µg/mL (≈ 9.46 µM) | 1.7 µg/mL | 3.96 µg/mL |
| COc1cc(O)c(-c2c(O)cc(OC)c3c2CCc2cc(O)ccc2-3)c2c1-c1ccc(O)cc1CC2 | 4.61 µg/mL | 4.11 µg/mL (≈ 8.52 µM) | 3.96 µg/mL (≈ 8.21 µM) | 5.37 µg/mL (≈ 11.1 µM) | 4.4 µg/mL (≈ 9.12 µM) | 3.5 µg/mL | 4.6 µg/mL |
| COC1=CC(=O)c2ccc3cc(OC)c(OC)c(O)c3c2C1=O [CALANQUINONE A] | 0.19 µg/mL | 0.34 µg/mL (≈ 1.08 µM) | 0.45 µg/mL (≈ 1.43 µM) | 0.16 µg/mL (≈ 0.509 µM) | 0.32 µg/mL (≈ 1.02 µM) | < 0.02 µg/mL | 0.2 µg/mL |
| COc1cc2ccc3cccc(O)c3c2c(OC)c1O [BULBOPHYLLANTHRIN] | 5.06 µg/mL | 8.29 µg/mL (≈ 30.7 µM) | 6.99 µg/mL (≈ 25.9 µM) | 3.38 µg/mL (≈ 12.5 µM) | 5.63 µg/mL (≈ 20.8 µM) | 3.26 µg/mL | 5.26 µg/mL |
| COc1cc(O)c(-c2c(O)cc(OC)c3c2ccc2cc(O)ccc23)c2c1-c1ccc(O)cc1CC2 [CIRRHOPETALANTHRIN] | 11.2 µM | – | – | – | – | 12.5 µM | 7.3 µM |
| COC1=CC(=O)c2ccc3cc(OC)c(OC)cc3c2C1=O [SPHENONE A] | – | – | – | – | 2.7 µg/mL (≈ 9.05 µM) | – | – |
| COC1=CC(=O)c2ccc3cc(OC)c(O)c(OC)c3c2C1=O [CALANQUINONE B] | 4.54 µg/mL | 6.45 µg/mL (≈ 20.5 µM) | 13.3 µg/mL (≈ 42.3 µM) | 1.55 µg/mL (≈ 4.93 µM) | 6.46 µg/mL (≈ 20.6 µM) | 1.81 µg/mL | 4.56 µg/mL |
| COC1=CC(=O)c2ccc3ccccc3c2C1=O [ANNOQUINONE A] | – | – | – | – | 0.16 µg/mL (≈ 0.672 µM) | – | – |
| COc1cc(O)c2c(c1)CCc1ccc(O)c(OC)c1-2 [CALANPHENANTHRENE A] | 7.71 µg/mL | 13.2 µg/mL (≈ 48.5 µM) | 5.48 µg/mL (≈ 20.1 µM) | 7.06 µg/mL (≈ 25.9 µM) | 11.8 µg/mL (≈ 43.3 µM) | 6.52 µg/mL | 6.73 µg/mL |
| CC(=O)O[C@H]1C(=O)[C@@]2(C)[C@H]([C@H](OC(=O)c3ccccc3)[C@]3(O)C[C@H](OC(=O)[C@H](O)[C@@H](NC(=O)c4ccccc4)c4ccccc4)C(C)=C1C3(C)C)[C@]1(OC(C)=O)CO[C@@H]1C[C@@H]2O [PACLITAXEL] | < 0.005 µg/mL | < 0.005 µg/mL | 2.16 µg/mL (≈ 2.53 µM) | 0.0097 µg/mL (≈ 0.0114 µM) | < 0.005 µg/mL | 0.0072 µg/mL | 0.21 µg/mL |
| COc1cc2c(cc1O)CCc1cc(O)cc(OC)c1-2 | 4.24 µg/mL | 5.38 µg/mL (≈ 19.8 µM) | 5.84 µg/mL (≈ 21.4 µM) | 2.67 µg/mL (≈ 9.81 µM) | 3.9 µg/mL (≈ 14.3 µM) | 2.59 µg/mL | 4.55 µg/mL |

From ChEMBL document CHEMBL1152308, “Cytotoxic phenanthrenequinones and 9,10-dihydrophenanthrenes from Calanthe arisanensis” (J Nat Prod, 2009)
